The structures appear in SMILES notation. Active and inactive are the calls of the source. The rule behind the calls is not given here.

For assay [1], the system named is MRC5. The assay is described as follows: Induction of DNA damage in human MRC5 cells assessed as formation of DNA breaks at 25 uM after 24 hrs by comet assay relative to control. The assay is classed as functional. The method, boiled down:
(§1)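 MRC-5 cells exposed 24 h to 3.125–25 μM compound; DNA damage scored as % tail DNA (tail intensity) by comet assay. PBS negative control; H2O2 50 μM 5 min in-gel positive control. Triplicate, repeated twice; mean ± SD.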

The test system of assay [2] is Calf thymus DNA. The assay is described as follows: Binding affinity to calf thymus DNA at 10 to 40 uM after 90 mins by UV/visible spectrophotometric analysis. To be noted: Bos taurus. The assay is classed as nucleic-acid assay. Put shortly:
(§2)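 CT-DNA stock in 10 mM Tris-HCl pH 7.9 (A260/A280 1.89–2.01; concentration from ε260 6600 M–1 cm–1). Compound (10, 20 or 40 μM) plus CT-DNA (95 μM) in 40 mM bicarbonate pH 8.4, 37 °C 90 min; spectra 200–800 nm. Hyper/hypochromism at 259 nm from bound versus summed free compound and DNA extinction; triplicate.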

For assay [3], the system named is HeLa. The assay is described as follows: Downregulation of MMP2 gene expression in human HeLa cells at 10 uM after 24 hrs by RT-qPCR method. The class given is functional, cell-based. In general terms: In qPCR the cycle at which signal appears reflects the starting amount.
Assay [4] concerns HeLa. The assay is described as follows: Downregulation of miR-133b expression in human HeLa cells at 10 uM after 24 hrs by RT-qPCR method. The class given is functional, cell-based.
In assay [5] the test system is HeLa. In words: Prooxidant activity in human HeLa cells assessed as increase in H2O2-induced reactive oxygen species at 10 uM preincubated for 24 hrs followed by H2O2 addition and measured after 30 mins by dichlorofluorescein dye-based flow cytometric method. The assay is classed as functional, cell-based. The method, boiled down: (§3)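 HeLa cells pretreated 24 h with 10 μM compound, washed, loaded with 30 μM DCFH-DA in PBS 45 min at 37 °C. One portion read directly (endogenous ROS); other portion exposed to 10 mM H2O2 30 min at 37 °C. DCF green fluorescence by flow cytometry, 20 000 events per sample; mean ± SD of two independent experiments.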
A general note: Flow cytometry measures light scatter and fluorescence of single cells or particles in a stream.

Assay [6] concerns HeLa. The assay is described as follows: Upregulation of MMP9 gene expression in human HeLa cells at 10 uM after 24 hrs by RT-qPCR method. The assay is classed as functional, cell-based.
The test system of assay [7] is HeLa. In words: Cell cycle arrest in human HeLa cells assessed as decrease in cell levels at G1 phase at 2 times IC50 after 24 hrs by propidium iodide staining-based flow cytometric method. The assay is classed as functional. Put shortly: (§4)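 HeLa cells treated 24 h at IC50 or 2×IC50 (from 72 h assay), fixed in 70% ethanol, stored at –20 °C ≥1 week, RNase A 30 min 37 °C, propidium iodide stained; flow cytometry, 10 000 gated events. Mean ± SD of three independent experiments; one-way ANOVA with Dunnett's post-test, p < 0.05.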

Assay [8] relates to HeLa. The assay is described as follows: Cell cycle arrest in human HeLa cells assessed as decrease in cell levels at G1 phase at IC50 after 24 hrs by propidium iodide staining-based flow cytometric method. The class given is functional. The method, boiled down: as §4
The subject of assay [9] is Calf thymus DNA. The assay is described as follows: Displacement of Hoechst 33258 from calf thymus DNA assessed as fluorescence intensity of compound-DNA complex at 22 uM by fluorescence spectrophotometric analysis relative to control. The class given is nucleic-acid assay. The conditions noted are these: Bos taurus. Put shortly:
(§5)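 CT-DNA 100 μM (per phosphate) in 40 mM bicarbonate pH 8.4 pretreated 20 min with Hoechst 33258 (28 μM final), then compound added stepwise. Excitation 350 nm, emission 390–550 nm, read at 444 nm, 10 nm slits; H–DNA as control. Quenching constant K by Stern–Volmer, I0/I versus r = [compound]/[DNA]; triplicate.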

Assay [10] has as its system DNA. The assay is described as follows: Induction of Escherichia coli pUC19 DNA cleavage after 90 mins by agarose gel electrophoresis method. The assay is classed as nucleic-acid assay. The method, boiled down:
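Plasmid pUC19 (from E. coli XL1 blue; 460 ng, 12 nM) incubated with compound (0.05–0.4 mM; from 2 mM DMSO stock) in 20 μL 40 mM bicarbonate pH 8.4 at 37 °C for 90 min; 1% agarose gel in TAE at 80 V, ethidium bromide staining, UV at 312 nm; supercoiled/nicked/linear forms scored.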

In assay [11] the test system is MRC5. In words: Induction of DNA damage in human MRC5 cells assessed as formation of DNA breaks after 24 hrs by comet assay. The assay is classed as functional, cell-based. Put shortly: as §1
Assay [12] deals with Calf thymus DNA. The assay is described as follows: Binding affinity to calf thymus DNA after 90 mins by spectroscopic titration method. The assay is classed as nucleic-acid assay. The conditions noted are these: Bos taurus. Put shortly: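 Compound fixed at 40 μM titrated with CT-DNA (2.2–13 × 10–5 M) in 40 mM bicarbonate pH 8.4 after 90 min at 37 °C; absorbance at 259 nm per DNA level. Kb from slope/intercept ratio of [DNA]/(εa–εf) versus [DNA] plot; triplicate assays.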

The subject of assay [13] is HeLa. In words: Downregulation of TIMP3 gene expression in human HeLa cells at 10 uM after 24 hrs by RT-qPCR method. The class given is functional, cell-based.
Assay [14] relates to Calf thymus DNA. The assay is described as follows: Displacement of Hoechst 33258 from calf thymus DNA assessed as quenching constant by fluorescence spectrophotometric analysis. The assay is classed as nucleic-acid assay. To be noted: Bos taurus. The method, boiled down: as §5
For assay [15], the system named is Calf thymus DNA. In words: Binding affinity to calf thymus DNA assessed as hyperchromism at 40 uM after 90 mins by UV/visible spectrophotometric analysis. The class given is nucleic-acid assay. To be noted: Bos taurus. The method, boiled down:
as §2

Assay [16] relates to DNA. In words: Reversal of Fe2+-induced Escherichia coli pUC19 DNA cleavage at 1:1 compound to Fe2+ mole ratio after 90 mins by agarose gel electrophoresis method. The class given is functional. The method, boiled down:
(§6)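 Compound (4 μL of 2 mM) preincubated with FeSO4 (1 or 2 μL of 8 mM; compound:Fe 1:1 or 1:2) in bicarbonate buffer 60 min at 37 °C, then pUC19 added for another 90 min; products resolved on 1% agarose gel, ethidium bromide stained.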

Assay [17] deals with DNA. In words: Reversal of Fe2+-induced Escherichia coli pUC19 DNA cleavage at 1:2 compound to Fe2+ mole ratio after 90 mins by agarose gel electrophoresis method. The class given is functional. Put shortly:
as §6

Assay [18] relates to Calf thymus DNA. In words: Binding affinity to calf thymus DNA assessed as hyperchromism at 10 uM after 90 mins by UV/visible spectrophotometric analysis. The assay is classed as nucleic-acid assay. To be noted: Bos taurus. Put shortly: as §2
In assay [19] the test system is HeLa. In words: Downregulation of miR-155 expression in human HeLa cells at 10 uM after 24 hrs by RT-qPCR method. The assay is classed as functional, cell-based.
Assay [20] concerns HeLa. In words: Downregulation of miR-21 expression in human HeLa cells at 10 uM after 24 hrs by RT-qPCR method. The class given is functional, cell-based.
For assay [21], the system named is HeLa. In words: Cell cycle arrest in human HeLa cells assessed as accumulation at sub-G1 phase at 2 times IC50 after 24 hrs in presence of caspase-9 inhibitor Z-LEHD-FMK by propidium iodide-staining based flow cytometric method. The class given is functional. The method, boiled down:
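HeLa cells pretreated 2 h with 40 μM peptide caspase inhibitor (Z-DEVD-FMK caspase-3, Z-IETD-FMK caspase-8 or Z-LEHD-FMK caspase-9), then exposed to 2×IC50 compound; subG1 fraction by propidium iodide flow cytometry, compared with samples lacking inhibitor.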

The test system of assay [22] is HeLa. The assay is described as follows: Antioxidant activity in human HeLa cells assessed as decrease in reactive oxygen species at 10 uM after 24 hrs by dichlorofluorescein dye-based flow cytometric method. The class given is functional, cell-based. The method, boiled down: as §3
Assay [23] concerns HeLa. The assay is described as follows: Cytotoxicity against human HeLa cells assessed as decrease in cell survival after 72 hrs by MTT assay. The assay is classed as functional, cell-based. Put shortly: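 HeLa (2000/well), A549 and MRC-5 (5000/well) seeded 20 h before treatment; HL-60 (7000/well) 2 h before. Five concentrations (6.25–100 μM or 3.125–50 μM) from 5 mM DMSO stocks, final DMSO ≤1%, 72 h; survival by MTT. Cisplatin positive control; three independent experiments in triplicate.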

By IC50 is commonly meant the concentration that inhibits the measured activity by half. In the case of `Cc1cccc(C(=O)/C=C/c2ccc(C(=O)Nc3nnc(-c4ccc(O)c(O)c4)s3)cc2)c1`, the Activity in assay [1] was 38%; in [9], 60%; in assay [11], “Dose-dependent effect”; in [15], -4.9%; in assay [18], -13.7%. For the same molecule, the outcome in assay [2], in assay [3], in assay [4], in assay [6], in assay [7] and in [8] was Active. For the same molecule, the result in assay [13], in [16], in [17] and in assay [22] was Active. The outcome in assay [5], in assay [10], in [19], in [20] and in assay [21] was inactive. In assay [12], this molecule displayed a Kb of 0.74 ×10³ /M. Moreover, the K in assay [14] was 2.95. The IC50 in [23] turned out to be 9.63 µM.

(Values after ChEMBL document CHEMBL4257556, “Novel 1,3,4-thiadiazole-chalcone hybrids containing catechol moiety: synthesis, antioxidant activity, cytotoxicity and DNA interaction studies” (Medchemcomm, 2018).)
